We go through 167 variants from the RNAGym collection of RNA variant scans (doi:10.1126/science.aae0568).

Fewer inactive variants are shown than the library holds. Some results are limits rather than exact numbers.

To fix the notation:
B1: tRNA (parent)
chain: GUUCCGUUGGCGUAAUGGUAACGCGUCUCCCUCCUAAGGAGAAGACUGCGGGUUCGAGUCCCGUACGGAACG

In this data set the parent is B1. The data set can be described thus: yeast fitness relative to wild type (ratio to wild type); higher = fitter; tRNA-Arg(CCU), competitive growth, 37 C, YPD. An outline of the steps: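 For this measurement, the tRNA-Arg(CCU) gene was varied by chemical synthesis at a 3% per-site mutation rate across 69 sites, and each variant was placed at the native genomic locus in Saccharomyces cerevisiae. The pooled strains went through a 24-hour competition in YPD at 37°C in six parallel replicates, with amplicons from start and end populations read by 100-nucleotide paired-end sequencing. Darwinian fitness relative to wild type followed from the change in each genotype's frequency. Genotypes needed ≥ 100 starting reads, and estimates < 0.5 were set to 0.5.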
For U13G A40U, the yeast fitness came out at 0.945.

Take U13C C62G: the yeast fitness worked out at 0.804.

With A14C A21U C24A A37U A45U, the yeast fitness was no more than 0.5. To A14C A20C C34A A42U belongs no more than 0.5; to A14C C34U A37G, 0.507. To U13G C30A belongs 0.715. Consider U13C U54A C60U, for which the yeast fitness was no more than 0.5. To A14C A40U A43C belongs 0.564; to A14C A20U G25C A43C C66U, no more than 0.5.

For the variant A14C A15C C34G A43C C49A, the yeast fitness was 0.627. To A14C C22G A37C belongs no more than 0.5; to U13G A20U U53C C62U, no more than 0.5; to U13G A42C U64C, 0.715.

Regarding U13G A65U, the yeast fitness was determined as 0.896. Next, U13G G38A: 0.781; U13C C31U C55G G67C: no more than 0.5.

As to U13G C27A C30A A57C, the yeast fitness is no more than 0.5. Next, A14C C34G A43U C62A: 0.716.

With A14C A36G G41A G48C U59C, the yeast fitness was determined as 0.7.

For U13G G18C C30U C33G U47G, the yeast fitness turned out to be 0.578. To U13C C24G C49G belongs no more than 0.5; to U13G A14U G17A, no more than 0.5. Next, A14C C27G A69U: 0.561; U13G A43C U54A A57G: no more than 0.5; U13G A20G U53G C66U: no more than 0.5. To U13G A45U C55G belongs no more than 0.5; to A14C A45U G50C G68C, no more than 0.5; to A14C C33U, 0.64.

As to U13G A43G, the yeast fitness was determined as 0.902. To U13C C31G A40C A42G G51A belongs 0.578; to U13G A40G C61U G63C, no more than 0.5. Next, A14C A42G U47C: no more than 0.5.

Turning to A14C C33G A42C G48A C60U, the yeast fitness was no more than 0.5. Next, A14C C29U A36G A45U A70U: no more than 0.5; A14C C29U A36G A45U A70G: 0.548; A14C A40C G41C C55A A70U: no more than 0.5. Next, U13G G17U U28A G41C U64G: no more than 0.5; U13G A21G: 0.895. To U13G A21C belongs 0.611. For U13G C22G C27A C61U, the yeast fitness was no more than 0.5. For U13C C22G G68C, the yeast fitness is 0.542.

U13C C22G G68U: the yeast fitness was no more than 0.5. To U13G U35G A40G belongs 0.676. Next, U13C C22G C27A G51C: no more than 0.5; U13C C24G U26A C55G C66A: 0.561; A14C A65G A69U: 0.634. For A14C A36G A69C, the yeast fitness is no more than 0.5. Next, U13C U26A: 0.982. Next, A14C C24U C31G A36U: 0.664. To U13G A45C G48A belongs 0.898. Consider A14C C27U C55G A70U, for which the yeast fitness amounted to 0.613. To U13G C27A belongs 0.628.

For U13G U28G, the yeast fitness worked out at 0.59. On to U13G U28C, for which the yeast fitness was found to be 0.867. In the case of U13C G18C G52C G56A, the yeast fitness is no more than 0.5.

A14C A21U A45C A57G: the yeast fitness is no more than 0.5.

With A14C A20G C22U C49G G56C, the yeast fitness was no more than 0.5.

As for A14C A42C C49A A70U, the yeast fitness stood at 0.588.

For U13G U35G A40G C61A, the yeast fitness is no more than 0.5.

Consider A14C C30U G41C A69U, for which the yeast fitness was no more than 0.5. To U13C U59C C66U G67U belongs 0.576. To A14C C31U belongs 0.706; to U13C U47C C62U, 0.715. Next, U13C C27U A69U A70C: no more than 0.5; U13C C29A C33A U35C G51A: no more than 0.5; U13G C61U A70G: 0.618.

On to U13C G58C A69U, for which the yeast fitness was 0.7. To U13C C29A G51C G63A belongs no more than 0.5; to A14C C46A, 0.641; to A14C C46U, 0.915. To A14C A20G C27U U64A G67A belongs 0.566; to U13C A65G, 0.956; to U13C A69U, 1.07. Next, A14C C22A U59C C62A: no more than 0.5. Regarding A14C A42U G44C, the yeast fitness is no more than 0.5. Next, U13C C33U A45G G50A C66A G68A A70U: no more than 0.5; A14C C24G A42G: no more than 0.5.

Take U13C G58C: the yeast fitness was determined as 0.922.

Take U13C G58A: the yeast fitness is 0.891. To U13C C31U A70C belongs 0.756; to U13C C27U C31A U35C C55G C66U A70C, no more than 0.5. To A14C A40U belongs 0.587; to A14C A40G, 0.596; to U13C G48A, 0.853. Next, U13C C49A: 0.795. For U13G A15C C30G C34A U35A U53C A57U C60G, the yeast fitness came to 0.564. Next, A14C C30A C31U A36U: no more than 0.5. For the variant A14C C60G A70U, the yeast fitness was no more than 0.5.

Take U13C C27G: the yeast fitness was found to be 0.544. With U13C C22G, the yeast fitness was 0.709. As to U13C C22A, the yeast fitness is 0.791.

Take A14C A57C: the yeast fitness was determined as 0.516. For the variant A14C C30A C31G, the yeast fitness was no more than 0.5. To U13C G23C A36C G39A belongs 0.611; to U13G G63C, 0.696; to U13C G50U, 0.81. To A14C A36U A37G G52A A65U A70C belongs no more than 0.5; to A14C C24U U26A G52C, no more than 0.5. Next, A14C C24A: no more than 0.5; A14C C24U: 0.666; A14C C22G G25C G44A C61G: 0.543. A14C C24A G67A: the yeast fitness is no more than 0.5.

With A14C A21G, the yeast fitness came out at 0.713. A14C A21C: the yeast fitness was 0.609. Consider A14C A43C A57G C66U, for which the yeast fitness is no more than 0.5. As for U13C U16G, the yeast fitness came to 0.865. Take A14C C31U A36U: the yeast fitness turned out to be 0.631. For U13C G44C G58A G68A, the yeast fitness is 0.572. To A14C A43U G63C belongs no more than 0.5. Next, U13C C24G C30A U47C: no more than 0.5; U13C C33A G41A A45C U59C A65U: no more than 0.5. To A14C C31G A43C G51A belongs no more than 0.5; to U13G G58C G67C, 0.603; to A14C A42C U47C, no more than 0.5. A14C C29G: the yeast fitness is no more than 0.5. To U13G C24G G51A belongs no more than 0.5; to A14C C30U A37C C62A, 0.693; to A14C C24U C29U A40U G68U, no more than 0.5. As for A14C C30G A37G A45G U59C G67C, the yeast fitness is no more than 0.5. Next, U13C C27G U35G C49G A57C: no more than 0.5. U13C G52A A69U: the yeast fitness came to 0.689. To U13C C46U belongs 0.886; to U13C A57U C62U, no more than 0.5; to A14C C55U, 0.645. To A14C C55G belongs 0.827; to U13C C34U G48C C61U G67A, no more than 0.5. To A14C C22U C24U U53A belongs no more than 0.5; to U13G C22G G63C G67A, no more than 0.5; to U13G C31G A43U C46G A70U, no more than 0.5. For U13C U16G A43U, the yeast fitness is 1.02. Next, A14C A37G A57G: 0.625; A14C C30A: 0.576; A14C C30U: 0.622. To A14C C30G belongs 0.508. Take A14C A15C G25C A57C C62G A69G: the yeast fitness is no more than 0.5. To U13C G48C A65G belongs 0.655. For U13C U26C C27G C34U A37U A43G A45G C46U, the yeast fitness was no more than 0.5. To A14C C27G C46G belongs 0.619; to U13G C22U, 0.972; to U13G C22G, 0.809. Next, U13C G17A A43U: 0.523.

As to U13C G25C C61U, the yeast fitness worked out at 1.14. Next, U13C G51C C66A: no more than 0.5. Take U13C C27G A40U C66U: the yeast fitness worked out at 0.538. Next, A14C A36U G38A A65C: no more than 0.5; U13G G44A A57U: 0.617.

For A14C A69G, the yeast fitness was 0.692. To U13G A36C C46U belongs no more than 0.5. Next, U13C C24G G67C: no more than 0.5; A14C C24U U35C C55U: no more than 0.5.

Take U13C U16A A57U: the yeast fitness is no more than 0.5.

Regarding A14C A42U C60G A70G, the yeast fitness is no more than 0.5. To A14C A43G U59C C62A belongs no more than 0.5; to U13C G18A C46G U47A C49U C55G A57C, no more than 0.5; to A14C C34U G39C, 0.625. Next, U13G C27U G44A A57U: no more than 0.5; U13C G25A C31U G38C: 0.659. Next, U13G A36U A40C: no more than 0.5; U13C C30G C31A: no more than 0.5.

As for U13G C31A U54C A57U, the yeast fitness is no more than 0.5. Next, U13C G63C: 0.742; U13G A20U A65C: 0.594. Next, U13C U26C C31U: 0.784; U13G U28A C30A C61G: no more than 0.5. To U13C G52C U53A C55G A69U belongs no more than 0.5; to U13C C55G, 0.645. Turning to U13G C22U C31A C55U G63A A69C, the yeast fitness was no more than 0.5.
